Laboratory results reported in ChEMBL document CHEMBL5154634, “A Modular Synthetic Route Involving N-Aryl-2-nitrosoaniline Intermediates Leads to a New Series of 3-Substituted Halogenated Phenazine Antibacterial Agents” (J Med Chem, 2021).
In brackets after ≈: the same amount, converted by molar mass. Activity calls are given as the source filed them. The calls are words filed in the database; no cut-off is given here.

What was measured:
HepG2 = test: Cytotoxicity against human HepG2 cells assessed as reduction in cell viability […] by Alamar blue assay; format: toxicity, cell-based
[1] = test system: Mycobacterium tuberculosis; test: Antibacterial activity against Mycobacterium tuberculosis CDC1551 assessed as bacterial growth inhibition incubated for 5 days by luminescence based analysis; format: functional; conditions: CDC1551, 120 h, time 5 day
Procedure, shortened: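 Bioluminescent Mtb-lux CDC1551 reporter grown in Middlebrook 7H9 with 0.05% Tween 80, 10% OADC and kanamycin to OD600 0.4–0.8, then diluted to OD600 0.02. Added to twofold drug dilutions (0.003–200 μM). Incubated 5 days at 37 °C, 5% CO2. Luminescence read against 1% DMSO and 10 μM rifampicin controls to give % growth inhibition. MIC taken from a modified Gompertz fit.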

Staphylococcus aureus [2] = test: Induction of iron starvation in methicillin-resistant Staphylococcus aureus BAA-1707 biofilms assessed as upregulation of sfaA gene expression at 1 uM incubated for 4 hrs by RT-qPCR analysis; format: functional
Procedure, shortened: (§1)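 MRSA BAA-1707 grown in TSB with 0.5% glucose to OD600 ~0.8–1.0, then biofilms formed 20 h at 37 °C statically in gelatin-coated 24-well plates. Biofilms treated 4 h at 37 °C with compound (1 μM or 1/10 MBEC) or DMSO vehicle. RNA extracted; only RIN ≥7 samples used. One-step SYBR RT-qPCR; ΔCT normalised to ptaA. Three independent experiments.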

HEK293 = test: Cytotoxicity against human HEK293 cells assessed as reduction in cell viability incubated for 72 hrs by MTT assay; format: toxicity, cell-based
Procedure, shortened: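 HEK-293 cells in DMEM with 10% FBS, 10⁴ cells/well, seeded overnight. Exposed to 0–200 μM (twofold steps, n = 6) for 72 h at 37 °C. MTT 5 mg/mL added for 4 h, formazan dissolved in DMSO, OD read at 570 nm. Inhibition % = (1 − test/untreated OD) × 100.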

Staphylococcus aureus [3] = test: Antibiofilm activity against methicillin-resistant Staphylococcus aureus BAA-1707 biofilms assessed as biofilm killing at MBEC measured by CBD assay; format: functional
Staphylococcus aureus [4] = test: Antibacterial activity against methicillin-resistant Staphylococcus aureus clinical isolate 2 assessed as bacterial growth inhibition; format: functional
Enterococcus faecalis = test: Antibacterial activity against Enterococcus faecalis OG1RF ATCC 47077 infected in C57BL/6J mouse dorsal wound infection model assessed as reduction in bacterial load in wound administered topically once a day for 3 days; format: functional; conditions: time 3 day
Procedure, shortened: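 Female C57BL/6J mice, 7 weeks old. 3 mm dorsal punch wound infected with 20 μL of 6×10¹⁰ CFU/mL and covered with Tegaderm. From 24 h post-infection, PEG 400/PEG 3350 ointment or PEG vehicle applied topically once daily. Day 3 wounds excised, homogenized in PBS and plated on TSA with rifampicin and fusidic acid for CFU.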

HeLa = test: Cytotoxicity against human HeLa cells assessed as reduction in cell viability incubated for 24 hrs by LDH release assay; format: toxicity, cell-based
Procedure, shortened: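 HeLa cells in DMEM with 10% FBS, treated at 70–80% confluence with 25, 50 and 100 μM for 24 h. LDH in supernatant measured by 30 min reaction at room temperature, then stop solution and absorbance at 490 nm. Controls: 2% Triton X-100 (maximum), medium only, DMSO vehicle. Three independent experiments.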

Staphylococcus aureus [5] = test: Antibiofilm activity against methicillin-resistant Staphylococcus aureus BAA-1707 biofilms assessed as reduction of viable biofilm cells at MBEC measured by CBD assay; format: functional
Procedure, shortened: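 After the Calgary biofilm device assay, treated and untreated pegs were removed, sonicated 30 min in PBS and plated for CFU per peg. Log10 reduction of viable biofilm cells at the MBEC determined by comparison with untreated pegs. At least three independent experiments.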

Erythrocyte = test: Hemolytic activity against human RBC at 200 uM measured after 1 hr; format: toxicity, cell-based
Procedure, shortened: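 2% hRBCs exposed to compound at 200 μM final, added from DMSO stock, for 1 h at 37 °C. Supernatant OD read at 405 nm. Hemolysis normalized between DMSO (0%) and Triton X (100%); three independent experiments.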

Staphylococcus aureus [6] = test: Induction of iron starvation in methicillin-resistant Staphylococcus aureus BAA-1707 biofilms assessed as upregulation of sbnC gene expression at 1/10XMBEC incubated for 4 hrs by RT-qPCR analysis; format: functional; procedure, shortened: as §1
[7] = test system: Staphylococcus epidermidis; test: Antibiofilm activity against methicillin-resistant Staphylococcus epidermidis ATCC 35984 biofilms assessed as biofilm killing at 3.13 uM measured by CBD assay; format: functional
Staphylococcus aureus [8] = test: Antibacterial activity against methicillin-resistant Staphylococcus aureus 147 assessed as bacterial growth inhibition; format: functional
Staphylococcus aureus [9] = test: Antibacterial activity against methicillin-resistant Staphylococcus aureus BAA-1707 assessed as bacterial growth inhibition incubated for 16 hrs by broth microdilution susceptibility test; format: functional
Procedure, shortened: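 CLSI broth microdilution with 11 twofold dilutions (0.05–50 μM). About 10^5 cells per well from a log-phase culture. DMSO vehicle up to 0.5% v/v. At least three independent experiments.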

Staphylococcus aureus [10] = test: Induction of iron starvation in methicillin-resistant Staphylococcus aureus BAA-1707 biofilms assessed as upregulation of MW0695 gene expression at 1 uM incubated for 4 hrs by RT-qPCR analysis; format: functional; procedure, shortened: as §1
[11] = test system: Staphylococcus epidermidis; test: Bactericidal activity against methicillin-resistant Staphylococcus epidermidis ATCC 35984 planktonic cells assessed as planktonic eradication incubated for 24 hrs followed by incubation for overnight in fresh medium by Calgary biofilm device assay; format: functional
Procedure, shortened: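 Calgary biofilm device. Biofilms grown 24 h at 37 °C in TSB with 0.5% glucose, then challenged 24 h with twofold compound dilutions. 20 μL of challenge medium transferred into fresh TSB with 0.5% glucose and incubated overnight at 37 °C. MBC is the concentration with no visible turbidity. At least three independent experiments.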

Staphylococcus aureus [12] = test: Antibacterial activity against methicillin-resistant Staphylococcus aureus 138 assessed as bacterial growth inhibition; format: functional
Enterococcus faecium = test: Antibacterial activity against vancomycin-resistant Enterococcus faecium ATCC 700221 assessed as bacterial growth inhibition incubated for 16 hrs by broth microdilution susceptibility test; format: functional
Procedure, shortened: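 CLSI broth microdilution with 11 twofold dilutions (0.05–50 μM). Medium was LB for the staphylococci and BHI for VRE 700221. About 10^5 cells per well from a log-phase culture. […] DMSO vehicle up to 0.5% v/v. At least three independent experiments.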

Staphylococcus aureus [13] = test: Antibacterial activity against methicillin-resistant Staphylococcus aureus 129 assessed as bacterial growth inhibition; format: functional
Staphylococcus aureus [14] = test: Induction of iron starvation in methicillin-resistant Staphylococcus aureus BAA-1707 biofilms assessed as upregulation of sbnC gene expression at 1 uM incubated for 4 hrs by RT-qPCR analysis; format: functional; procedure, shortened: as §1
Staphylococcus aureus [15] = test: Antibacterial activity against Staphylococcus aureus UAMS-1 infected in BALB/c mouse dorsal wound infection model assessed as reduction in bacterial load in wound administered topically twice a day for 3 days; format: functional; conditions: time 3 day
Procedure, shortened: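 Female BALB/c mice, 4–6 weeks old, anesthetized with ketamine/xylazine i.p. 4.5 mm dermal punch wound inoculated with 1×10⁷ CFU in 10 μL. 50 μL PEG 400/3350 ointment or vehicle given 45 min post-inoculation, then every 12 h for 3 days. Tissue excised with 7 mm punch, homogenized, plated on ChromoAgar; CFU per lesion.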

Staphylococcus aureus [16] = test: Induction of iron starvation in methicillin-resistant Staphylococcus aureus BAA-1707 biofilms assessed as upregulation of isdB gene expression at 1 uM incubated for 4 hrs by RT-qPCR analysis; format: functional; procedure, shortened: as §1

Question: How did the IC50 (HepG2) turn out when `Cc1cccc2nc3c(O)c(Br)c(Cl)c(Br)c3nc12` was run?
Answer: > 200 µM

Question: And the MIC [1]?
Answer: 1.59 µM (≈ 0.64 µg/mL)

Question: And the Activity (Staphylococcus aureus [2])?
Answer: Active

Question: And the IC50 (HEK293)?
Answer: 18.3 µM

Question: What about the Activity (Staphylococcus aureus [3]) of the same molecule?
Answer: 99.9%

Question: And the MIC (Staphylococcus aureus [4])?
Answer: 0.06 µM (≈ 0.0241 µg/mL)

Question: And the Activity (Enterococcus faecalis)?
Answer: 1.73 log10CFU

Question: And the IC50 (HeLa)?
Answer: > 100 µM

Question: And the Activity (Staphylococcus aureus [5])?
Answer: 2.55 log10CFU

Question: What about the Activity (Erythrocyte) of the same molecule?
Answer: <= 1%

Question: And the Activity (Staphylococcus aureus [6])?
Answer: Active

Question: What about the Activity [7] of the same molecule?
Answer: 99.999%

Question: What about the MIC (Staphylococcus aureus [8]) of the same molecule?
Answer: 0.06 µM (≈ 0.0241 µg/mL)

Question: What about the MIC (Staphylococcus aureus [9]) of the same molecule?
Answer: 0.05 µM (≈ 0.0201 µg/mL)

Question: And the Activity (Staphylococcus aureus [10])?
Answer: Active

Question: And the MBC [11]?
Answer: 0.78 µM (≈ 0.314 µg/mL)

Question: And the MIC (Staphylococcus aureus [12])?
Answer: 0.06 µM (≈ 0.0241 µg/mL)

Question: What about the MIC (Enterococcus faecium) of the same molecule?
Answer: 0.1 µM (≈ 0.0402 µg/mL)

Question: And the MIC (Staphylococcus aureus [13])?
Answer: 0.06 µM (≈ 0.0241 µg/mL)

Question: What about the Activity (Staphylococcus aureus [14]) of the same molecule?
Answer: Active

Question: What about the Activity (Staphylococcus aureus [15]) of the same molecule?
Answer: 0.82 log10CFU

Question: And the Activity (Staphylococcus aureus [16])?
Answer: Active
